Experimental data reported in publication PMC3654155 (Bioorganic & medicinal chemistry letters, 2013).

Columns and labels:
Rtt109 = conditions: ref [14], [20]; cited from earlier work
Rtt109-Vps75 [1] = molecular target: T1, Rtt109-Vps75 (Saccharomyces cerevisiae, UniProt Q07794); assay: Rtt109-Vps75 HAT reaction-rate assay with H3n21 peptide, released CoA quantified; assay type: biochemical; conditions: for Vmax, acetyl-CoA titration: 50 nM Rtt109-Vps75, 15 µM H3n21
T1 sequence (Q07794 1-436): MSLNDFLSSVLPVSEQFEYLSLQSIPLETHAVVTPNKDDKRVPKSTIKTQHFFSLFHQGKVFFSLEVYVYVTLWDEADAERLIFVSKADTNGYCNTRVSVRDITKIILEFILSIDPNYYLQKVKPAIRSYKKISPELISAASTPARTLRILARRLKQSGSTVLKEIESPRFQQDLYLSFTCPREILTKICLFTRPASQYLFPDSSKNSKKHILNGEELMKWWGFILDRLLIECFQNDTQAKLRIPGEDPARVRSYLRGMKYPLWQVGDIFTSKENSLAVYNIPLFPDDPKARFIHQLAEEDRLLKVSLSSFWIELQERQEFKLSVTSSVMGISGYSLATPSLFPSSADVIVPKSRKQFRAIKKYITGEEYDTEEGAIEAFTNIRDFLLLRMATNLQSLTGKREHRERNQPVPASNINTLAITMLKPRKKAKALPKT
T1 sequence (P53853 1-264 partner): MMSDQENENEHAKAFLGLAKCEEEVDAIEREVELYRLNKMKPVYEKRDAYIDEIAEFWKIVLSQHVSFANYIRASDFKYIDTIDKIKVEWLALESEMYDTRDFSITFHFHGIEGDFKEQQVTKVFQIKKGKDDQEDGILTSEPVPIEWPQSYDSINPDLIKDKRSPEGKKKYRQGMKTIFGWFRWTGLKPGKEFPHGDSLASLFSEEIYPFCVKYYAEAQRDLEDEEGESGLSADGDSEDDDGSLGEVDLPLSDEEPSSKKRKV

Rtt109-Vps75 [2] = molecular target: T1, Rtt109-Vps75; assay: Single-point HAT reactions, CoA formed by the end of a 30-minute reaction; assay type: biochemical; conditions: data not shown
p300 [3] = molecular target: T2, p300 (Homo sapiens, UniProt Q09472); assay: HAT-ELISA on; assay type: biochemical, mammalian; conditions: 500 nM compound, 15 µg/ml p300
T2 sequence (Q09472 whole entry, species assumed): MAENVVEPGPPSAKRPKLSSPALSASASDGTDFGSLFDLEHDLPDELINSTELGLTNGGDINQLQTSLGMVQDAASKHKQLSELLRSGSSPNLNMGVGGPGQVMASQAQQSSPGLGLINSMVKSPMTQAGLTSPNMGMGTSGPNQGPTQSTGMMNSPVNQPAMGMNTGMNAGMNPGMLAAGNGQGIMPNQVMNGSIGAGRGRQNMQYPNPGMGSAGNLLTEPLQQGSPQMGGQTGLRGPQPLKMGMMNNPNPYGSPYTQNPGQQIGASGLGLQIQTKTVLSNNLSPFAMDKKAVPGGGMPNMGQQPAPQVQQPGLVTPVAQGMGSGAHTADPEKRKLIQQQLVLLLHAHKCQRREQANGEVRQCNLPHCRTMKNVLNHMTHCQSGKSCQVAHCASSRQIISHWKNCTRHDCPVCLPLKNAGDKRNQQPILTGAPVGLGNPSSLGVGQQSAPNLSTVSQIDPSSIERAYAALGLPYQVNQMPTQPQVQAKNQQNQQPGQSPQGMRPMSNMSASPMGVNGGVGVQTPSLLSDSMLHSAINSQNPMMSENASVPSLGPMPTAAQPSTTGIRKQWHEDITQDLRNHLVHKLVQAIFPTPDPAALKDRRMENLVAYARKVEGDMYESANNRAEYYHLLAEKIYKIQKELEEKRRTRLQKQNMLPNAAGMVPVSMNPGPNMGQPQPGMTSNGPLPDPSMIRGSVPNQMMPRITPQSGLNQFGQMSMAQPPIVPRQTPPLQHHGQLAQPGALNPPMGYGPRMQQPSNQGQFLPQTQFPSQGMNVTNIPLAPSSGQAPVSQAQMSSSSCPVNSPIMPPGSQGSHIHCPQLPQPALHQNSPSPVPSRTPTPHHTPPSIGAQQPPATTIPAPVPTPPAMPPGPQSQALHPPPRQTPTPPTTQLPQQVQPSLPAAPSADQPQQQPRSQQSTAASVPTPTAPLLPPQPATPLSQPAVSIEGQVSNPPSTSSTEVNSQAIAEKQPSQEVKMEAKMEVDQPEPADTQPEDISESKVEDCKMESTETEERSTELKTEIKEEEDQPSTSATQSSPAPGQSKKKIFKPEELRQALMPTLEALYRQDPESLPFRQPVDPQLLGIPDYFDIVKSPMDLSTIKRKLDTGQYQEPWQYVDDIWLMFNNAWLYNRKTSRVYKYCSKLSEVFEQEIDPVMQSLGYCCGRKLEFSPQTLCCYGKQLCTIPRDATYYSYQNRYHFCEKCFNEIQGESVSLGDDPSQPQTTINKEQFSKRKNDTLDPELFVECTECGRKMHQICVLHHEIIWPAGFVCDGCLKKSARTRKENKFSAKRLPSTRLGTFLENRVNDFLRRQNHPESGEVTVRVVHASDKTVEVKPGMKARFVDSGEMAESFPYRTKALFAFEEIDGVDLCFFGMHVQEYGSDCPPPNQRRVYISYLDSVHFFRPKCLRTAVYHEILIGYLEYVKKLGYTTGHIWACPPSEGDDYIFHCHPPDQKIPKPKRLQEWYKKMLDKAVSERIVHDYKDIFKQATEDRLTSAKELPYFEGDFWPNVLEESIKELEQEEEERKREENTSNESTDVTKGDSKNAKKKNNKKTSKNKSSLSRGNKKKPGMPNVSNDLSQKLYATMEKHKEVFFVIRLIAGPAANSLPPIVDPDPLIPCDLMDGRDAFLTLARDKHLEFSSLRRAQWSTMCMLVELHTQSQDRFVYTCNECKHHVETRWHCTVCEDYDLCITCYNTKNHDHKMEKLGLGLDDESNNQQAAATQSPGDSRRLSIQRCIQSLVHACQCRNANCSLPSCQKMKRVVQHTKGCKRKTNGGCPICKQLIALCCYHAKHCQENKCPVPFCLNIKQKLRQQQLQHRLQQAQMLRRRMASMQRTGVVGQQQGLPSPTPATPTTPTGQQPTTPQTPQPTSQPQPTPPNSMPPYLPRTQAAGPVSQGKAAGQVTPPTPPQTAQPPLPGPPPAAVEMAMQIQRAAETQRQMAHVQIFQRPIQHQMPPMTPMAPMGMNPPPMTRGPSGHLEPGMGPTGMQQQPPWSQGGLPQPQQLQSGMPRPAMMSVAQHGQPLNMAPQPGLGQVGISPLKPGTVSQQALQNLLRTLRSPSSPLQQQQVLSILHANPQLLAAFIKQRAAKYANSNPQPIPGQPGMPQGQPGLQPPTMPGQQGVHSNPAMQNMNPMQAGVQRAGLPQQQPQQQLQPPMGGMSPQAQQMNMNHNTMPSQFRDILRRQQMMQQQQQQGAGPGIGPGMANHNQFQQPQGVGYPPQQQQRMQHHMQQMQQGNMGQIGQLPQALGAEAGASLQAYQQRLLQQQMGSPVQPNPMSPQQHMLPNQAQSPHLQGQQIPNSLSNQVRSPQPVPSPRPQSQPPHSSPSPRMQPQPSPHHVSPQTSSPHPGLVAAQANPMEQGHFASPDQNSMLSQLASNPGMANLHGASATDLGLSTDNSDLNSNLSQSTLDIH

p300 [4] = molecular target: T2, p300; assay: p300 HAT reaction-rate assay with H3n21 peptide; assay type: biochemical, mammalian
Procedure, shortened: (§1)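 Enzyme: 3.1 µg/ml (61 nM) Gcn5 or 15 µg/ml p300, with 15 µM H3n21 peptide. Enzyme and peptide pre-incubated with DMSO or test compound for 5 min at 30°C. Reactions started with 30 µM acetyl-CoA. Released CoA quantified every 2 min over the first 10 min. Rate derived by linear regression of product versus time. Compound capped at 100 µM. For p300, single-point assays were also run at 0.5–2 µM compound.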

Rtt109/Asf1 = Rtt109/Asf1 (Saccharomyces cerevisiae, UniProt Q07794); assay: HAT-ELISA of H3K56 acetylation on; assay type: biochemical; conditions: 500 nM compound, 50 nM Rtt109, 400 nM Asf1N, 30 min, 30°C
Procedure, shortened: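 Reaction mix: 50 nM Rtt109, 400 nM Asf1N and […] (H3-H4)2 tetramers, pre-incubated 5 min with DMSO or 500 nM test compound. Started with 15 µM acetyl-CoA, with water as the no-substrate control, then incubated 30 min at 30°C. H3K56ac detected by ELISA with H3K56ac-specific rabbit antiserum. Signal normalised to DMSO plus acetyl-CoA.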

Saccharoyces cerevisiae [5] = assay: Sensitivity to the DNA damaging agent camptothecin; assay type: cell-based; conditions: data not shown
[6] = Solubility limit in HAT assays; assay type: physicochemical; conditions: not tested above 100 µM
Rtt109-Vps75 [7] = molecular target: T1, Rtt109-Vps75; assay: Dialysis and time-course tests of tight binding to Rtt109-Vps75; assay type: biochemical
C. albicans [8] = assay: Sensitivity to the DNA damaging agent camptothecin; assay type: cell-based; conditions: data not shown
Gcn5 = Gcn5 (Saccharomyces cerevisiae, UniProt Q03330); assay: Gcn5 HAT reaction-rate assay with H3n21 peptide; assay type: biochemical
Sequence of Gcn5 (Q03330 whole entry): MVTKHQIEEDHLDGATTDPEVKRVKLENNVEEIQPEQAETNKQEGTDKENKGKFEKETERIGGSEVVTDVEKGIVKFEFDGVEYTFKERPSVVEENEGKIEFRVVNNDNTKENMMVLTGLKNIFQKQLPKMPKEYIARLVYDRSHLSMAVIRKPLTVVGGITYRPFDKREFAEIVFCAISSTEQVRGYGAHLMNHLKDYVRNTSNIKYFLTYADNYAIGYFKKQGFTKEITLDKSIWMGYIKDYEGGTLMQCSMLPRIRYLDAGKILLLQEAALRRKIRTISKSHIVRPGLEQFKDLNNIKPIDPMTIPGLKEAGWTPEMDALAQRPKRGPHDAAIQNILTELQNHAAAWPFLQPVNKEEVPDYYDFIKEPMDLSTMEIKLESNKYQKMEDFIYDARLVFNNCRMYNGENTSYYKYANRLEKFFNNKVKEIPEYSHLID
Procedure, shortened: as §1

Rtt109-Vps75 [9] = molecular target: T1, Rtt109-Vps75; assay: HAT-ELISA of H3K56 acetylation on; assay type: biochemical; conditions: 500 nM compound, 50 nM Rtt109, 50 nM Vps75, 30 min, 30°C
Saccharoyces cerevisiae [10] = assay: Cellular levels of H3K56ac; assay type: cell-based; conditions: data not shown
C. albicans [11] = assay: Cellular levels of H3K56ac; assay type: cell-based; conditions: data not shown

For CC(=O)N[C@@H](CCCCNC(=O)CSCCNC(=O)CCNC(=O)[C@H](O)C(C)(C)COP(=O)(O)OP(=O)(O)OC[C@H]1O[C@@H](n2cnc3c(N)ncnc32)[C@H](O)[C@@H]1OP(=O)(O)O)C(N)=O [Lys-CoA], the “effect on Rtt109 catalysis” value (Rtt109) is listed as “do not affect Rtt109 catalysis”.

For CCC1(c2ccccc2)NC(=O)N(CC(=O)N(C)Cc2c(F)cccc2Cl)C1=O (stereo not shown) [SAR9], the “effect on reaction rates, dose response” value (Rtt109-Vps75 [1]; 100 nM – 1 µM compound, 50 nM Rtt109-Vps75) was “minimal inhibition even at the highest concentration tested” and the “inhibition of acetylation by Rtt109-Vps75 in single-point HAT reactions” value (Rtt109-Vps75 [2]) was “not as potent as compound 1”.

With CCCC1(c2ccccc2)NC(=O)N(CC(=O)N(C)Cc2c(F)cccc2Cl)C1=O (stereo not shown) [compound 1, N-[(2-chloro-6-fluorophenyl)methyl]-2-(2,5-dioxo-4-phenyl-4-propylimidazolidin-1-yl)-N-methylacetamide] the “inhibition of p300 HAT activity on (H3-H4)2 tetramers” value (p300 [3]) was “no inhibitory effect”, the “preference for inhibition of Rtt109 over p300 and Gcn5” value (Rtt109-Vps75 [1]) was “greater than two order of magnitude preference” and the “Vmax, acetyl-CoA titration” value (Rtt109-Vps75 [1]; 30 µM compound 1) was 1.46 ± 0.08 nM/s. For the same molecule, the “Vmax, acetyl-CoA titration” value (Rtt109-Vps75 [1]; 60 µM compound 1) was 0.68 ± 0.09 nM/s, the “inhibition of Rtt109-Vps75 in single point enzyme assay” value (Rtt109-Vps75 [1]; 0.5 – 2 µM compound) was “inhibited Rtt109” and the “inhibition of p300 in single point enzyme assay” value (p300 [4]; 0.5 – 2 µM compound) was “without inhibiting p300”. The “enzyme reaction rate remaining, p300” value (p300 [4]; compound up to 100 µM, 15 µg/ml p300) was no less than 80 % activity, the “inhibition of HAT activity of p300” value (p300 [4]; dose response up to 100 µM) was “did not significantly inhibit” and the “inhibition of H3K56 acetylation by Rtt109/Asf1” value (Rtt109/Asf1) was “inhibited acetylation”. The “effect on sensitivity to camptothecin” value (Saccharoyces cerevisiae [5]) was “have not observed that compound 1 is able to affect”, the solubility in assay [6] was “solubility limitations” and the “time course of inhibition” value (Rtt109-Vps75 [7]; 1 µM Rtt109-Vps75 with 1.0 µM compound 1, incubated 0-60 minutes on ice) was “the degree of inhibition increased during the entire 60 minutes”. The mode of inhibition (Rtt109-Vps75 [7]; from substrate titrations, dialysis and enzyme-concentration dependence) was “tight or perhaps irreversible inhibitor”, the “effect on sensitivity to camptothecin” value (C. albicans [8]) was “have not observed that compound 1 is able to affect” and the “enzyme reaction rate remaining, Gcn5” value (Gcn5; compound up to 100 µM, 61 nM Gcn5) was no less than 80 % activity. The “inhibition of HAT activity of Gcn5” value (Gcn5; dose response up to 100 µM) was “did not significantly inhibit”, the “inhibition of H3K56 acetylation by Rtt109-Vps75” value (Rtt109-Vps75 [9]) was “inhibited acetylation” and the “effect on cellular levels of H3K56ac” value (Saccharoyces cerevisiae [10]) was “have not observed that compound 1 is able to affect”. The “effect on cellular levels of H3K56ac” value (C. albicans [11]) was “have not observed that compound 1 is able to affect”.
